Results as given in ChEMBL document CHEMBL1138205, “Novel heterobivalent tacrine derivatives as cholinesterase inhibitors with notable selectivity toward butyrylcholinesterase” (J Med Chem, 2006).
Active and inactive are the calls of the source. No cut-off for these calls is given here.

Key:
Acetylcholinesterase [1] = target: Acetylcholinesterase (Electrophorus electricus, UniProt O42275); experiment: (§1) Inhibition of Electrophorus electricus AChE
Cholinesterase = Cholinesterase (Homo sapiens, UniProt P06276); experiment: Inhibition of human plasma BChE; assay type: cell-free
How it was run: (§2)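 Ellman-type spectrophotometric assay at 412 nm in 100 mM sodium phosphate, 100 mM NaCl, pH 7.3, with DTNB. Enzymes: E. electricus AChE (soluble G4), recombinant T. californica AChE (Pichia pastoris, G4), recombinant human AChE (HEK 293, G2/G4), human plasma BChE (G4). Enzyme (~3 U/mL stock) and inhibitor preincubated 15 min at 25 °C. Acetylthiocholine (AChE) or butyrylthiocholine (BChE) then started the reaction. IC50 in duplicate from ≥4 inhibitor concentrations.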

Acetylcholinesterase [2] = target: T1, Acetylcholinesterase (Homo sapiens, UniProt P22303); experiment: Inhibition of human AChE; how it was run: as §2
Acetylcholinesterase [3] = target: Acetylcholinesterase (Torpedo californica, UniProt P04058); experiment: Inhibition of Torpedo californica AChE; set-up: species or system Tetronarce californica; how it was run: as §2
[4] = target: Cholinesterases; ACHE & BCHE (Homo sapiens) (UniProt P06276+P22303); experiment: Selectivity for human BChE over human AChE
How it was run: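 Ratio of IC50 for recombinant human AChE to IC50 for human plasma BChE. Both were measured by DTNB absorbance at 412 nm, pH 7.3, after 15 min enzyme–inhibitor preincubation at 25 °C. Acetyl- or butyrylthiocholine served as substrate. Each IC50 in duplicate from ≥4 inhibitor concentrations.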

Acetylcholinesterase [5] = target: T1, Acetylcholinesterase; experiment: Inhibition of human AChE at 100 uM
[6] = target: Acetylcholinesterase (Electrophorus electricus) (UniProt O42275); experiment: Inhibition of Electrophorus electricus AChE at 100 uM
[7] = target: Acetylcholinesterase (Electrophorus electricus) (UniProt O42275); experiment: as §1

Chain of Acetylcholinesterase (Torpedo californica, UniProt P04058) (P04058 whole entry): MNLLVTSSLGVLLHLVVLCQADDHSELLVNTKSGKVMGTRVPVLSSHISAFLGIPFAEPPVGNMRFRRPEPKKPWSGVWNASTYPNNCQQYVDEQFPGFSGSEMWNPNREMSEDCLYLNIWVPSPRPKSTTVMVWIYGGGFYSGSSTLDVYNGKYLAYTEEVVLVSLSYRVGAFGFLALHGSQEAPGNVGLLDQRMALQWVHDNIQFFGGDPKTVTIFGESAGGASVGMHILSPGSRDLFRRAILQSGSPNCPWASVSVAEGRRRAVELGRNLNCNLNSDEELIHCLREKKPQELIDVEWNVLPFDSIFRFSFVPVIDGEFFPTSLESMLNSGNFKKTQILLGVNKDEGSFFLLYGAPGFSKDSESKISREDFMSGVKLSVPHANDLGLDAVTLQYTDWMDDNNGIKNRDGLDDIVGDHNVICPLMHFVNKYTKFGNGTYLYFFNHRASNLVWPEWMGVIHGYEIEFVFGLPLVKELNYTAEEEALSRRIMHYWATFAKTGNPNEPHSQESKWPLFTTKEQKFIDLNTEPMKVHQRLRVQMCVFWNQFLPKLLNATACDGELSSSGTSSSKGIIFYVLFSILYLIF
T1 sequence (P22303 whole entry): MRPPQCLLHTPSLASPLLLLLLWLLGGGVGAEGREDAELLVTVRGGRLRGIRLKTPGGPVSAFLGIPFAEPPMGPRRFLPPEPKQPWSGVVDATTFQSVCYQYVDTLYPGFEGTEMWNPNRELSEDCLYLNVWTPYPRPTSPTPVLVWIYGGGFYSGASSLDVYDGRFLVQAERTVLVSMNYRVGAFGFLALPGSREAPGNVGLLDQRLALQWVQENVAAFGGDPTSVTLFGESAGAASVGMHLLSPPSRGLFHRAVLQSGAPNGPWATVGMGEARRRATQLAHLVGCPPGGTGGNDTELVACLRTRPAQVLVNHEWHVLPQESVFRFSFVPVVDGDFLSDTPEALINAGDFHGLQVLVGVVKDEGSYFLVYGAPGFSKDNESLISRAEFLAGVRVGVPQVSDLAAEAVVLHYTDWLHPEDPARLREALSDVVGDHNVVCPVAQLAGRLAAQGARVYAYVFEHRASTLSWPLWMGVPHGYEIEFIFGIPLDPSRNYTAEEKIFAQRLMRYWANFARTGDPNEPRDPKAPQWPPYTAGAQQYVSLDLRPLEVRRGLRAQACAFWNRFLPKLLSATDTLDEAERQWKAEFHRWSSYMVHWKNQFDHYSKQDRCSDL
Chain of Acetylcholinesterase (Electrophorus electricus, UniProt O42275) (O42275 whole entry): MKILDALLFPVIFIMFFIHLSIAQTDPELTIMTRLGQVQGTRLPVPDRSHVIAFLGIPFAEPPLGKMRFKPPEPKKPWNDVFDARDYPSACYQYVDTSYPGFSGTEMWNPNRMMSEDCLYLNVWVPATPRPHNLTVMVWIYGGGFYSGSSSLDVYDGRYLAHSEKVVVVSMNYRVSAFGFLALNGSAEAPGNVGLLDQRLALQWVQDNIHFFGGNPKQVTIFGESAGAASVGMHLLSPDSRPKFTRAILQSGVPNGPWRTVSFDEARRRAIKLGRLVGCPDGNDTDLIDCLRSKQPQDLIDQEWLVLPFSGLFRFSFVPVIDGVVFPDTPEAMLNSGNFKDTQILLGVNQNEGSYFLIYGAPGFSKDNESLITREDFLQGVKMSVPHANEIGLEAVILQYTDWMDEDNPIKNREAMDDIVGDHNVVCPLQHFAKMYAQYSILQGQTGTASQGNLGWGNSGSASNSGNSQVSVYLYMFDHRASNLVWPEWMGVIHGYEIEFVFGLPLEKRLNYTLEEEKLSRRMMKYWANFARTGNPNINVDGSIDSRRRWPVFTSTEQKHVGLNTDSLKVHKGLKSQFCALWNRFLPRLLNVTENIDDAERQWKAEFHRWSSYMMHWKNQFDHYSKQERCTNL
Chain of Cholinesterase (P06276 whole entry): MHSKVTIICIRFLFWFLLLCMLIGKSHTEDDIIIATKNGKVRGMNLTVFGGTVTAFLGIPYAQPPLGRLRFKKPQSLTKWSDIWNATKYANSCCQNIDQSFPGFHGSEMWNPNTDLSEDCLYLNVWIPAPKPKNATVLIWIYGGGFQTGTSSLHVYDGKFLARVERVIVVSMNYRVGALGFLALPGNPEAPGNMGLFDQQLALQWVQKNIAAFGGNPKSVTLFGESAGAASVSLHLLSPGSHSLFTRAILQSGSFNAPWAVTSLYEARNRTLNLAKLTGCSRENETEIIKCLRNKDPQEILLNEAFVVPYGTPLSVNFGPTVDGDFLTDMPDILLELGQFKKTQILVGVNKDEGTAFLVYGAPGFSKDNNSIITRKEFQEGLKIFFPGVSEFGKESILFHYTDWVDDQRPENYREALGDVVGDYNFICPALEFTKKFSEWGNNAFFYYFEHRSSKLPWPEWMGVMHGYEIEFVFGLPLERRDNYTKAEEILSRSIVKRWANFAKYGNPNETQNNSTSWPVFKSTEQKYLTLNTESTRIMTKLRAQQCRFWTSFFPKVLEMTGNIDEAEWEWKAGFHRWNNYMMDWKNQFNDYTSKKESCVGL
Chain of Cholinesterases; ACHE & BCHE (Homo sapiens) (P06276 whole entry, looked up): as the sequence (P06276 whole entry) above
Chain of Cholinesterases; ACHE & BCHE (Homo sapiens) (P22303 whole entry, looked up): as the sequence (P22303 whole entry) above
Chain of Acetylcholinesterase (Electrophorus electricus) (O42275 24-633 limits assumed): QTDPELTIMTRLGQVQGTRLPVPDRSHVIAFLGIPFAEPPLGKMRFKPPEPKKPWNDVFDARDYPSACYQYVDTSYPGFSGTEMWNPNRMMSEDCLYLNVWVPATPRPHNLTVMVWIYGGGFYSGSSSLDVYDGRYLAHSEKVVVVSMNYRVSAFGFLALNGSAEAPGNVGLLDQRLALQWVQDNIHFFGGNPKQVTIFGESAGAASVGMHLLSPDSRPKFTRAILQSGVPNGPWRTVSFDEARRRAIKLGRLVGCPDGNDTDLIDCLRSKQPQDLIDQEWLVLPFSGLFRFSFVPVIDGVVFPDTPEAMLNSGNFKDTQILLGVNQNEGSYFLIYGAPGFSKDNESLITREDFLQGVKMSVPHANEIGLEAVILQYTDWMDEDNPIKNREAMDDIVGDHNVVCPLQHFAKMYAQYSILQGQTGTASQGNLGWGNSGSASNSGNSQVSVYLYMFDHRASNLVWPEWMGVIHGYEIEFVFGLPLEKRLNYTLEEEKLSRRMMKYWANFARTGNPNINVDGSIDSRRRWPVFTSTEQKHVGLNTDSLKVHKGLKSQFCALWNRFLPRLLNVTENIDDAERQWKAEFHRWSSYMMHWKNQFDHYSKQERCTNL

| SMILES | IC50 (Acetylcholinesterase [1]) | IC50 (Cholinesterase) | IC50 (Acetylcholinesterase [2]) | IC50 (Acetylcholinesterase [3]) | Ratio IC50 [4] | Activity (Acetylcholinesterase [5]) | Activity [6] | Activity [7] |
| --- | --- | --- | --- | --- | --- | --- | --- | --- |
| NNc1c2c(nc3ccccc13)CCCC2 | 13 µM |  |  |  |  |  |  |  |
| COc1cc(CCC(=O)NCCCC(=O)NNc2c3c(nc4ccccc24)CCCC3)cc(OC)c1OC | 0.0521 µM | 0.000226 µM | 0.0721 µM | 0.158 µM | 319 |  |  |  |
| COc1cc(CCC(=O)NCCC(=O)NNc2c3c(nc4ccccc24)CCCC3)cc(OC)c1OC | 0.102 µM | 0.00603 µM | 0.135 µM | 0.0689 µM | 22.4 |  |  |  |
| COc1cc(CCC(=O)NNc2c3c(nc4ccccc24)CCCC3)cc(OC)c1OC |  | 0.0121 µM | 0.365 µM | 0.0401 µM | 30.2 |  |  |  |
| CCN(CC)C(C)C(=O)N1c2ccccc2Sc2ccccc21 (stereo not drawn) |  | 3.37 µM |  | 34.7 µM | 12000 | inactive | inactive |  |
| COc1cc(C(=O)NNc2c3c(nc4ccccc24)CCCC3)cc(OC)c1OC | 2.26 µM | 0.0017 µM | 0.386 µM | 0.0211 µM | 227 |  |  |  |
| COc1cc(C(=O)NCCCCCCCC(=O)NN)cc(OC)c1OC | 18 µM |  |  |  |  |  |  |  |
| COc1cc(CCC(=O)NCCCCC(=O)NNc2c3c(nc4ccccc24)CCCC3)cc(OC)c1OC | 0.0547 µM | 0.000139 µM | 0.059 µM | 0.102 µM | 424 |  |  |  |
| COc1cc(C(=O)NCCCCCCC(=O)NNc2c3c(nc4ccccc24)CCCC3)cc(OC)c1OC | 0.00976 µM | 0.000523 µM | 0.00565 µM | 0.0252 µM | 10.8 |  |  |  |
| COc1cc(C(=O)NCCCCCC(=O)NNc2c3c(nc4ccccc24)CCCC3)cc(OC)c1OC | 0.0201 µM | 0.000969 µM | 0.0182 µM | 0.0557 µM | 18.8 |  |  |  |
| COc1cc(C(=O)NCCC(=O)NNc2c3c(nc4ccccc24)CCCC3)cc(OC)c1OC | 0.1 µM | 0.0128 µM | 0.0892 µM | 0.0495 µM | 6.97 |  |  |  |
| COc1cc(C(=O)NCCCCCCCC(=O)NNc2c3c(nc4ccccc24)CCCC3)cc(OC)c1OC | 0.00325 µM | 0.000293 µM | 0.00524 µM | 0.0172 µM | 17.9 |  |  | 3.23 nM |
| COc1cc(C(=O)NCCCCC(=O)NNc2c3c(nc4ccccc24)CCCC3)cc(OC)c1OC | 0.0202 µM | 0.00168 µM | 0.017 µM | 0.0181 µM | 10.1 |  |  |  |
| COc1cc(C(=O)NCC(=O)NNc2c3c(nc4ccccc24)CCCC3)cc(OC)c1OC | 0.104 µM | 0.0276 µM | 0.0516 µM | 0.163 µM | 1.87 |  |  |  |
| COc1cc(C(=O)NCCCC(=O)NNc2c3c(nc4ccccc24)CCCC3)cc(OC)c1OC | 0.0605 µM | 0.00713 µM | 0.241 µM | 0.0263 µM | 33.8 |  |  |  |
| COc1cc(CCC(=O)NCC(=O)NNc2c3c(nc4ccccc24)CCCC3)cc(OC)c1OC | 0.122 µM | 0.024 µM | 0.0407 µM | 0.0401 µM | 1.7 |  |  |  |
| COc1cc(CCC(=O)NCCCCCC(=O)NNc2c3c(nc4ccccc24)CCCC3)cc(OC)c1OC | 0.0202 µM | 0.000141 µM | 0.00839 µM | 0.0398 µM | 59.5 |  |  |  |
| CCOCC(=O)CCCCCCCNC(=O)c1cc(OC)c(OC)c(OC)c1 | > 250 µM |  |  |  |  |  |  |  |
